Values after ≈ are worked out from the molar mass of the structure shown. Active and inactive are the calls of the source. No cut-off for these calls is given here.
What was measured:
[1] = test system: Staphylococcus aureus; assay: Antibacterial activity against Staphylococcus aureus INA 00761; assay type: functional
Procedure, shortened: (§1)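 Strains grown in modified Gause's nutrient medium N 2, inoculum 10⁶ cells/ml. Test compound dissolved in 50% aqueous methanol, added at ten volume percent of the medium. Growth controls: medium without additions, medium with solvent mixture, and clinical antibiotics (amikacin, ciprofloxacin, isoniazid, rifampicin, oxacillin, vancomycin).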

[2] = test system: Aspergillus versicolor; assay: Antifungal activity against Aspergillus versicolor SRX7729182 STG-25G assessed as reduction in fungal growth at 0.1 to 3.5 mM measured for 24 days by drop dilution assay relative to control; assay type: functional; conditions: dose 0.1-3.5 mM, time 24.0 day
Procedure, shortened: (§2)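 Drop-dilution method. Suspension plated on CDA with or without compound (screening range 0.1–3.5 mM); 5-fluorocytosine positive control. Incubated at 26 °C. Inhibition % = (Dc−Dt)/Dc × 100 from colony diameters; triplicate, repeated at least twice.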

[3] = test system: Micrococcus luteus; assay: Antibacterial activity against Micrococcus luteus NCTC 8340; assay type: functional; procedure, shortened: as §1
[4] = test system: Aspergillus; assay: Antifungal activity against Aspergillus SRX7729186 STG-93W assessed as reduction in fungal growth at 0.1 to 3.5 mM measured for 24 days by drop dilution assay relative to control; assay type: functional; conditions: dose 0.1-3.5 mM, time 24.0 day; procedure, shortened: as §2
[5] = test system: Leuconostoc mesenteroides; assay: Antibacterial activity against Leuconostoc mesenteroides VKPM B-4177; assay type: functional; procedure, shortened: as §1
[6] = test system: Simplicillium lamellicola; assay: Antifungal activity against Simplicilium-lamellicola SRX772919 STG-96 assessed as reduction in fungal growth at 0.1 to 3.5 mM measured for 24 days by drop dilution assay relative to control; assay type: functional; conditions: dose 0.1-3.5 mM, time 24.0 day; procedure, shortened: as §2
[7] = test system: Cladosporium parahalotolerans; assay: Antifungal activity against Cladosporium-parahalotolerans SRX7729188 STG-93B assessed as reduction in fungal growth at 0.1 to 3.5 mM measured for 24 days by drop dilution assay relative to control; assay type: functional; conditions: dose 0.1-3.5 mM, time 24.0 day; procedure, shortened: as §2
[8] = test system: Aspergillus versicolor; assay: Antifungal activity against Aspergillus versicolor SRX7729174 STG-25G assessed as reduction in fungal growth at 0.1 to 3.5 mM measured for 24 days by drop dilution assay relative to control; assay type: functional; conditions: dose 0.1-3.5 mM, time 24.0 day; procedure, shortened: as §2
[9] = test system: Alternaria chartarum; assay: Antifungal activity against Ulocladium chartarum SRX7729176 STG-36 assessed as reduction in fungal growth at 0.1 to 3.5 mM measured for 24 days by drop dilution assay relative to control; assay type: functional; conditions: dose 0.1-3.5 mM, time 24.0 day; procedure, shortened: as §2
[10] = test system: Aspergillus amoenus; assay: Antifungal activity against Aspergillus-amoenus SRX7729194 STG-106 assessed as reduction in fungal growth at 0.1 to 3.5 mM measured for 24 days by drop dilution assay relative to control; assay type: functional; conditions: dose 0.1-3.5 mM, time 24.0 day; procedure, shortened: as §2
[11] = test system: Mycolicibacterium smegmatis; assay: Antibacterial activity against Mycobacterium smegmatis mc2155; assay type: functional
Procedure, shortened: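 Strains were grown in modified Gause's nutrient medium N 2 at 10⁶ cells/ml. The compound was dissolved in 50% aqueous methanol and added at 10 volume percent of the medium. Controls were untreated cultures, medium with the solvent mixture, and clinical antibiotics.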

[12] = test system: Aspergillus creber; assay: Antifungal activity against Aspergillus-creber SRX7729180 STG-57 assessed as reduction in fungal growth at 0.1 to 3.5 mM measured for 24 days by drop dilution assay relative to control; assay type: functional; conditions: dose 0.1-3.5 mM, time 24.0 day; procedure, shortened: as §2
[13] = test system: Staphylococcus aureus; assay: Antibacterial activity against Staphylococcus aureus FDA 209 P; assay type: functional; procedure, shortened: as §1
[14] = Cytotoxicity against human A549 cells by MTT assay; assay type: cell-based
Procedure, shortened: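 Adherent A549 cells passaged in DMEM with 10% fetal calf serum and 2 mM glutamine, at 37 °C, 5% CO2, 90% humidity. MTT test. CC50 is the concentration that inhibits culture growth by 50%.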

[15] = test system: Microascus paisii; assay: Antifungal activity against Microascus-paisii SRX7729192 STG-103 assessed as reduction in fungal growth at 0.1 to 3.5 mM measured for 24 days by drop dilution assay relative to control; assay type: functional; conditions: dose 0.1-3.5 mM, time 24.0 day; procedure, shortened: as §2
[16] = test system: Mycolicibacterium smegmatis; assay: Antibacterial activity against Mycobacterium smegmatis VKPM Ac-1339; assay type: functional; procedure, shortened: as §1
[17] = test system: Cladosporium halotolerans; assay: Antifungal activity against Cladosporium-halotolerans SRX7729178 STG-52B assessed as reduction in fungal growth at 0.1 to 3.5 mM measured for 24 days by drop dilution assay relative to control; assay type: functional; conditions: dose 0.1-3.5 mM, time 24.0 day; procedure, shortened: as §2
[18] = test system: Bacillus subtilis; assay: Antibacterial activity against Bacillus subtilis ATCC 6633; assay type: functional; procedure, shortened: as §1
[19] = test system: Simplicillium lamellicola; assay: Antifungal activity against Simplicillium lamellicola SRX772919 STG-96 assessed as reduction in fungal growth at 3 mM measured upto 48 days by drop dilution assay relative to control; assay type: functional; conditions: time day <=48
Procedure, shortened: (§3)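 Incubated up to 48 days at 26 °C. Colony diameters read every 3 days (days 6–48). Growth inhibition = (Dc−Dt)/Dc × 100 versus control. Inoculum 5 × 10⁵ CFU. Triplicate, repeated at least twice.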

[20] = Antifungal activity against Ulocladium chartarum SRX7729176 STG-36 assessed as reduction in fungal growth at 3 mM measured upto 48 days by drop dilution assay relative to control; assay type: functional; conditions: Alternaria chartarum, time day <=48; procedure, shortened: as §3
[21] = Subchronic toxicity in ip dosed mouse administered for 5 days and observed for 4 weeks; assay type: organism-based; conditions: in vivo
[22] = Antifungal activity against Microascus-paisii SRX7729192 STG-103 assessed as reduction in fungal growth at 3 mM measured upto 48 days by drop dilution assay relative to control; assay type: functional; conditions: time day <=48; procedure, shortened: as §3
[23] = test system: Aspergillus; assay: Antifungal activity against Aspergillus SRX7729186 STG-93W assessed as reduction in fungal growth at 3 mM measured upto 48 days by drop dilution assay relative to control; assay type: functional; conditions: time day <=48; procedure, shortened: as §3
[24] = test system: Aspergillus versicolor; assay: Antifungal activity against Aspergillus versicolor SRX7729174 STG-25G assessed as reduction in fungal growth at 3 mM measured upto 48 days by drop dilution assay relative to control; assay type: functional; conditions: time day <=48; procedure, shortened: as §3
[25] = Antifungal activity against Cladosporium-parahalotolerans SRX7729188 STG-93B assessed as reduction in fungal growth at 3 mM measured upto 48 days by drop dilution assay relative to control; assay type: functional; conditions: time day <=48; procedure, shortened: as §3
[26] = Acute toxicity in ip dosed mouse administered for 5 days and observed for 4 weeks; assay type: organism-based; conditions: in vivo
[27] = Antifungal activity against Aspergillus-creber SRX7729180 STG-57 assessed as reduction in fungal growth at 3 mM measured upto 48 days by drop dilution assay relative to control; assay type: functional; conditions: time day <=48; procedure, shortened: as §3
[28] = Subchronic toxicity in ip dosed mouse assessed as delayed effect administered for 5 days and observed for 4 weeks; assay type: organism-based; conditions: in vivo
[29] = Antifungal activity against Aspergillus-amoenus SRX7729194 STG-106 assessed as reduction in fungal growth at 3 mM measured upto 48 days by drop dilution assay relative to control; assay type: functional; conditions: time day <=48; procedure, shortened: as §3
[30] = Antifungal activity against Cladosporium-halotolerans SRX7729178 STG-52B assessed as reduction in fungal growth at 3 mM measured upto 48 days by drop dilution assay relative to control; assay type: functional; conditions: time day <=48; procedure, shortened: as §3
[31] = test system: Aspergillus versicolor; assay: Antifungal activity against Aspergillus versicolor SRX7729182 STG-25G assessed as reduction in fungal growth at 3 mM measured upto 48 days by drop dilution assay relative to control; assay type: functional; conditions: time day <=48; procedure, shortened: as §3
[32] = Chemical stability of compound in pH 7.5 at 5 mg measured after 7 days by TLC analysis; assay type: physicochemical; conditions: pH 7.5, 168 h, time 7 day
Procedure, shortened: (§4)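 Compound incubated at 37 °C in 0.2 M glycine/HCl (pH 2.2), 0.1 M potassium phosphate (pH 7.5) or 0.2 M glycine/NaOH (pH 9.0). Followed for 24 h and up to over a week.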

[33] = Aqueous solubility of compound; assay type: physicochemical; conditions: buffer
[34] = Chemical stability of compound in pH 2.2 at 5 mg measured after 7 days by TLC analysis; assay type: physicochemical; conditions: pH 2.2, 168 h, time 7 day; procedure, shortened: as §4
[35] = Metabolic stability in human serum assessed as half life at 100 mM measured for 24 hrs by HPLC/TLC analysis; assay type: ADME, cell-free
[36] = Chemical stability of compound in pH 9 at 5 mg measured after 24 hrs by TLC analysis; assay type: physicochemical; conditions: pH 9, 24 h; procedure, shortened: as §4

SMILES	MIC [1] [µM]	inhibition [2]	MIC [3] [µM]	inhibition [4]	MIC [5] [µM]	inhibition [6]	inhibition [7]	inhibition [8]	inhibition [9]	inhibition [10]	MIC [11] [µM]	inhibition [12]	MIC [13] [µM]	CC50 [14] [µM]	inhibition [15]	MIC [16] [µM]	inhibition [17]	MIC [18] [µM]	Stabilty [32]	solubility [33]	further results
CCCCCCCCCCNc1nc(=O)n([C@H]2C[C@H](O)[C@@H](CO)O2)cc1C	50 (≈ 19.1 µg/mL)	inactive	50 (≈ 19.1 µg/mL)	inactive	50 (≈ 19.1 µg/mL)	inactive	inactive	inactive	inactive	inactive	50 (≈ 19.1 µg/mL)	inactive	50 (≈ 19.1 µg/mL)	156	inactive	50 (≈ 19.1 µg/mL)	inactive	50 (≈ 19.1 µg/mL)			
CCCCCCCCCCCCNc1nc(=O)n([C@H]2C[C@H](O)[C@@H](CO)O2)cc1C	48 (≈ 19.7 µg/mL)	Active	24 (≈ 9.83 µg/mL)	Active	24 (≈ 9.83 µg/mL)	Active	Active	Active	Active	Active	24 (≈ 9.83 µg/mL)	Active	48 (≈ 19.7 µg/mL)	158	Active	24 (≈ 9.83 µg/mL)	Active	24 (≈ 9.83 µg/mL)			inhibition at 3000 µM [19]: 100%; inhibition at 3000 µM [20]: 100%; LD50 at 672 h [21]: 215 mg/kg; inhibition at 3000 µM [22]: 100%; inhibition at 3000 µM [23]: 100%; inhibition at 3000 µM [24]: 100%; inhibition at 3000 µM [25]: 100%; LD50 at 672 h [26]: 270 mg/kg; inhibition at 3000 µM [27]: 100%; LD50 at 672 h [28]: 200 mg/kg; inhibition at 3000 µM [29]: 100%; inhibition at 3000 µM [30]: 100%; inhibition at 3000 µM [31]: 100%
Nc1nc(=O)[nH]cc1F		Active		Active		Active	Active	Active	Active	Active		Active			Active		Active				
CCCCCCCCNc1nc(=O)n([C@H]2C[C@H](O)[C@@H](CO)O2)cc1C	> 200	Active	> 200	Active	> 200	Active	Active	Active	Active	Active	> 200	Active	> 200	90	Active	> 200	Active	> 200			
CCCCCCCCCCNc1nc(=O)n([C@H]2C[C@H](OC(=O)OCCOCCOCCO)[C@@H](CO)O2)cc1C	54 (≈ 30.1 µg/mL)	inactive	> 45	inactive	90 (≈ 50.2 µg/mL)		inactive	inactive	inactive	inactive	54 (≈ 30.1 µg/mL)	inactive	54 (≈ 30.1 µg/mL)	90		54 (≈ 30.1 µg/mL)	inactive	90 (≈ 50.2 µg/mL)	Stable	Soluble	Stabilty [34]: Stable; half-life [35]: ≥ 24 h; Stabilty [36]: Stable
CCCCCCCCCCCCNc1nc(=O)n([C@H]2C[C@H](OC(=O)OCCOCCOCCO)[C@@H](CO)O2)cc1C	50 (≈ 29.3 µg/mL)		50 (≈ 29.3 µg/mL)		68 (≈ 39.8 µg/mL)						68 (≈ 39.8 µg/mL)		50 (≈ 29.3 µg/mL)	90		68 (≈ 39.8 µg/mL)		68 (≈ 39.8 µg/mL)	Stable	Soluble	Stabilty [34]: Stable; half-life [35]: ≥ 24 h; Stabilty [36]: Stable

— ChEMBL document CHEMBL4732208, “Discovery of novel N-alkylcytidines as promising antimicrobial agents” (Eur J Med Chem, 2021)
